Legend:
TRPA1 = TRPA1 (Homo sapiens, UniProt O75762); experiment: Selectivity Ca2+ assay in TRPA1-expressing HEK293 cells; assay type: cell-based; conditions: 1s 50 μM; Fluo-8
TRPV1 = TRPV1 (Homo sapiens, UniProt Q8NER1); experiment: Selectivity Ca2+ assay in TRPV1-expressing HEK293 cells; assay type: cell-based; conditions: 1s 50 μM; Fluo-8
TRPV3 = biological target: T1, TRPV3 (Homo sapiens, UniProt Q8NET8); experiment: Selectivity Ca2+ assay in TRPV3-expressing HEK293 cells; assay type: cell-based; conditions: 1s 50 μM; Fluo-8
T1 sequence (Q8NET8 1-790): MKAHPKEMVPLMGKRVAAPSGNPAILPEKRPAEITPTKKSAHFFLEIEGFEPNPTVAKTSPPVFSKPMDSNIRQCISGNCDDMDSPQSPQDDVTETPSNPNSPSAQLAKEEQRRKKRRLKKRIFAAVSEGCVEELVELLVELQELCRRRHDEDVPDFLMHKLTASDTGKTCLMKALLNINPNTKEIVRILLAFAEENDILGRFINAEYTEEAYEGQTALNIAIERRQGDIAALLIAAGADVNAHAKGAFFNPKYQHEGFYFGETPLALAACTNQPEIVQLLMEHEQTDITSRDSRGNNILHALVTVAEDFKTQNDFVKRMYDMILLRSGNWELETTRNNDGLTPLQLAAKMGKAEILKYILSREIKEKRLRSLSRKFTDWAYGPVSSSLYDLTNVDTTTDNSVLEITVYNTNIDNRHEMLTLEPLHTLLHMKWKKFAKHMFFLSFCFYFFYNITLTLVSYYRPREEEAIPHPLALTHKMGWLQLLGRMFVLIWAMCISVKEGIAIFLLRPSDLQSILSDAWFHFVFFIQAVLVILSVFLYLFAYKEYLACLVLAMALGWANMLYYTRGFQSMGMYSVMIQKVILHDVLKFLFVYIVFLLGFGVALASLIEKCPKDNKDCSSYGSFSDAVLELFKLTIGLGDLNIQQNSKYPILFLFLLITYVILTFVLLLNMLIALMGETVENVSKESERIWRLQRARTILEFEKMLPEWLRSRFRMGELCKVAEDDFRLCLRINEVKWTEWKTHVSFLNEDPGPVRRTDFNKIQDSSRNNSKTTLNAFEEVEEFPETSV

MKN-45 cells = experiment: Wound-healing migration assay; assay type: cell-based, human; conditions: 5 μM, 24 h
In short: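 MKN-45 cells were seeded and cultured overnight, then scratched with a pipette tip and treated with test compound. The wound was imaged at 0 and 24 h. The width of the cell-free zone was measured at six positions, and relative migration distance was calculated. A positive-control compound was run alongside.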

TRPA1, sequence (O75762 whole entry, species assumed): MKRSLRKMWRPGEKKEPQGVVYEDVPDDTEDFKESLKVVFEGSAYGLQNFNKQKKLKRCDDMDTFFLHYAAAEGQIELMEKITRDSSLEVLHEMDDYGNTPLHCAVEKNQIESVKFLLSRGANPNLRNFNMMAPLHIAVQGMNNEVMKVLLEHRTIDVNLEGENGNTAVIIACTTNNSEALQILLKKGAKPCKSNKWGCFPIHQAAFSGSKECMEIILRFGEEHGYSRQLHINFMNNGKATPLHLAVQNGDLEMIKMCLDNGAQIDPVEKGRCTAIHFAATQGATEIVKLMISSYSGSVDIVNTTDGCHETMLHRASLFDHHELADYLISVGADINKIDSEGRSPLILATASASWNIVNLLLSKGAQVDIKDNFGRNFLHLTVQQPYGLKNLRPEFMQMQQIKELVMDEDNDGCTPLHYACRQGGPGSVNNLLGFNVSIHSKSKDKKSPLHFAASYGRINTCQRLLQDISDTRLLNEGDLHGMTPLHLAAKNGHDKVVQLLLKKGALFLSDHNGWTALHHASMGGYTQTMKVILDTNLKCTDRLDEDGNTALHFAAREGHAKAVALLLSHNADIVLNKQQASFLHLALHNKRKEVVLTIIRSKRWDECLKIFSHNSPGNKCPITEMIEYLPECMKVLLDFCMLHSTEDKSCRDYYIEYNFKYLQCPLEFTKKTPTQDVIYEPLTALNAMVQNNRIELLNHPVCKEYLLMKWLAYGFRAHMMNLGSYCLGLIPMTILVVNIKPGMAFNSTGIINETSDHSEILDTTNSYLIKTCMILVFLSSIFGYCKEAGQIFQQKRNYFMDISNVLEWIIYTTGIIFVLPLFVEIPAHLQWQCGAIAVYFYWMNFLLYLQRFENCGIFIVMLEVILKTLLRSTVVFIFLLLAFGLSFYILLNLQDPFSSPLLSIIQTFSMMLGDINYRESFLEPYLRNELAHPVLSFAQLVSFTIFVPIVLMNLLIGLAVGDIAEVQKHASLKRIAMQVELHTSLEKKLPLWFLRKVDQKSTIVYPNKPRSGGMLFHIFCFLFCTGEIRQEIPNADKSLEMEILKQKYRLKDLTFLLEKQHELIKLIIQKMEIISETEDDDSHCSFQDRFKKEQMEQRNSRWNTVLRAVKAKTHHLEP
TRPV1, sequence (Q8NER1 whole entry, species assumed): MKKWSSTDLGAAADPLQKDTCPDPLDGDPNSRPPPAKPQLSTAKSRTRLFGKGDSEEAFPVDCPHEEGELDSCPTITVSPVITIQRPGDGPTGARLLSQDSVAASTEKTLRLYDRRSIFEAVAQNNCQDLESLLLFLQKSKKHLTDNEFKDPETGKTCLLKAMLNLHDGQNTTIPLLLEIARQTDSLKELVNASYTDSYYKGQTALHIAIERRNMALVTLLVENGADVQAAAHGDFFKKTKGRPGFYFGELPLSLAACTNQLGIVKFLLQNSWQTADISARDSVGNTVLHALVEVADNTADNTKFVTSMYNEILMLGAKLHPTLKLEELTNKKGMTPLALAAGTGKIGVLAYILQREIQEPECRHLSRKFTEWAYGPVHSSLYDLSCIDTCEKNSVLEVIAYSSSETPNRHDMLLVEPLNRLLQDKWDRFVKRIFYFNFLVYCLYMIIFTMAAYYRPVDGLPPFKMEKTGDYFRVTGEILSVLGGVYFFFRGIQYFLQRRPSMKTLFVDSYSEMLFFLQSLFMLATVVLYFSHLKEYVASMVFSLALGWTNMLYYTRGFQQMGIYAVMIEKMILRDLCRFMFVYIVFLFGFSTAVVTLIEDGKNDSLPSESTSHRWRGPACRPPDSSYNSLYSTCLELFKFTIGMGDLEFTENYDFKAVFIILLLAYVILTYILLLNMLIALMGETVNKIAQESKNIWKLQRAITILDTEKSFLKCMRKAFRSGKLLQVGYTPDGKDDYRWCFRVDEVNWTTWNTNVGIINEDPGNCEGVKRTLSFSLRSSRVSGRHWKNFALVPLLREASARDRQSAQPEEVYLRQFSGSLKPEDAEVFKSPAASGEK

Effect on agonist-induced Ca2+ response, TRPA1 (TRPA1): did not significantly affect | Effect on agonist-induced Ca2+ response, TRPV1 (TRPV1): did not significantly affect | Effect on agonist-induced Ca2+ response, TRPV3 (TRPV3): did not significantly affect
Structure (SMILES): COc1cccc2sc(N(CCN(C)C)C(=O)c3ccc4c(c3)CCCC4)nc12 [Compound 1s, N-(2-(dimethylamino)ethyl)-N-(4-methoxybenzo[d]thiazol-2-yl)-5,6,7,8-tetrahydronaphthalene-2-carboxamide]
MKN-45 cell migration (wound healing) (MKN-45 cells): inhibited the MKN-45 cell migration

Reference: publication PMC8028158 (ACS Omega, 2021)
